Assay: Toxicity liver stage against HepG2, at 10uM
Format: cell-based
Design: test concentration 10 uM, cell line HepG2-A16-CD81EGFP
Details: human, HepG2-A16-CD81EGFP cells; read-out: INHIBITION
Method in brief: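 Uninfected HepG2-A16-CD81EGFP cells, 3 × 10^3 per well, 1536-well, plated on prespotted compound at 10 μM final, parasite-free screening media added to match infected plates; puromycin 10 μM positive, DMSO 0.5% negative; run in parallel with 48 h PbLuc assay at 37 °C, 5% CO2; viability by CellTiter-Glo luminescence, normalized to controls.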

SMILES | cytotoxicity at 10 µM
Cn1c2ccc(F)cc2c2ncn(CCN3CCOCC3)c(=O)c21 | 18.2%
CC(C)(O)CN1CC(C)(C)CN(C(=O)CCc2ccccc2)CC1=O | 2.37%
CC(=O)N1CC[C@@]2(O)CCCC[C@H]2[C@@H]1c1ccccc1 | 2.41%
COC(=O)CNC(=O)c1nc(Br)sc1C(C)C | -172%
CCSc1nc(N)c(NC(=O)c2ccc(OC)c(OC)c2)c(=O)[nH]1 | -6.24%
COc1ccccc1C(=O)NCC(c1cccn1C)N1CCOCC1 (stereo unspecified) | 7.11%
Cn1cnc(S(=O)(=O)NCC2(O)CCc3ccccc32)c1 (stereo unspecified) | 11.6%
CN(C)C(=O)N1CC2(CCOCC2)c2cc(NC(=O)CCO)ccc21 | -6.13%
C[C@@H]1C[C@H]2CN(C(=O)c3cccc4c3OCCO4)C[C@H]2O1 | -0.726%
Cc1noc(C)c1CN1CC[C@H]2OCC[C@@H](C(=O)N3CCCO3)[C@H]2C1 | 2%
Cc1csc([C@H]2C[C@@H]3CCN(C(=O)c4cnccn4)C[C@H]3O2)n1 | 1.07%
O=C1COc2ccc(S(=O)(=O)NCc3ccccc3)c3c2N1CCC3 | -7.48%
CC(C)CCn1nc(CNc2ccc(Br)cc2)nc1O | 9.84%
Cc1cccc(C)c1-n1nnnc1C1(NCc2ccco2)CCCC1 | 12.9%
Cc1nn(C)c2cnn(CC(=O)NCc3ccc(F)cc3)c12 | 8.27%
CC(O)c1cccc(Nc2nc(NCCO)c3ccccc3n2)c1 (stereo unspecified) | 18.4%
CCn1nccc1CNC(=O)Cn1cc2c(n1)c(C)nn2C(C)C | -4.7%
c1cncc(CNc2ccccc2-c2nn[nH]n2)c1 | 9.35%
Cc1csc(C(Cc2cccs2)NCc2cc3c(cc2C)OCO3)n1 (stereo unspecified) | -8.9%
CN(C)C(=O)C1(C)CN(Cc2cn(C)c3ccccc23)CCO1 (stereo unspecified) | 1.78%
COCCN1CCC(Cc2cncc(-c3ccc(C(=O)O)cc3)n2)C1 (stereo unspecified) | -0.413%
Cc1noc2nc(C3CCN(Cc4ccncc4)CC3)cc(C(F)F)c12 | 6.54%
c1c[nH]c2nc(C3CCCNC3)nc-2c1 (stereo unspecified) | 8.35%

SMILES | cytotoxicity at 10 µM
c1ccc(-c2nc(CCNCc3cccnc3)co2)cc1 | -5.35%
CC(C)(C)c1cc(NC(=O)NCCc2nnc3n2CCC3)c(C#N)s1 | 14.1%
CC(=O)N1CCN(c2ccccc2CNc2cc(F)cc(F)c2)CC1 | 3.7%
CN(c1ncccc1C#N)C1CCN(CCc2ccncc2)CC1 | 28.7%
CNC(=O)c1ccc(CN2CCN(C3=NCC(C)(C)S3)CC2)cc1 | 14.3%
Cc1oc(-c2ccco2)nc1CN1CCc2cncnc2C1 | 2.44%
Cn1cc(-c2ncc(C(=O)NCCCn3ccccc3=O)s2)cn1 | 4.13%
Cc1c(Br)cccc1CSc1nnc(CO)n1C | -40.5%
CN(CCN1CCN(c2ccccc2)CC1)C(=O)Nc1ccccn1 | 6.37%
CCn1cc(CN2CCCN(C(=O)C3(C#N)CCCCC3)CC2)cn1 | -53.5%
CC(C)c1noc(CCC(=O)NCC(c2ccco2)N2CCCC2)n1 (stereo unspecified) | -9.71%
CN1CCCC(N(C)C(=O)c2ccc(NC(=O)c3cc[nH]n3)cc2)C1 (stereo unspecified) | 0.624%
N#CC1(NC(=O)c2cc(Cl)ccc2OC(F)F)CCOCC1 | 7.48%
Cc1nc(CNCC2CNc3ccnn3C2)cs1 (stereo unspecified) | -8.71%
Cc1cccc(N2CCN(CCS(=O)(=O)c3ccc(Br)cc3)CC2)c1C | 21.9%
CNS(=O)(=O)Cc1cccc(CNc2ccc(Cl)cn2)c1 | -5.71%
O=C1C(N2CCOC3(CCCC3)C2)CCN1C1CC1 (stereo unspecified) | 9.4%
N#Cc1ccc(N2CCC(OCCc3ccccc3)CC2)nc1 | -9.67%
COCCNS(=O)(=O)c1ccc(Cl)c(C(=O)N(C)Cc2ccsc2)c1 | -1.39%
Cc1nn(C)c2ncc(S(=O)(=O)N3CCCC(C)CC3)cc12 (stereo unspecified) | 2.6%
Cc1cc(C)n(-c2cncc(NCCNC(=O)C3CCCC3)n2)n1 | 3.51%
FC(F)(F)C1CCCn2c(CNCc3ccco3)nnc21 (stereo unspecified) | -9.5%
COCc1nc2n(n1)CCCC2Nc1nc(C(C)C)ns1 (stereo unspecified) | 5.6%

SMILES | cytotoxicity at 10 µM
Cc1ccc(C2COCCN2C(=O)c2ccc(F)c(F)c2)o1 (stereo unspecified) | 4.96%
Cc1nc(C2CCCN(C(=O)c3csc(C)n3)C2)no1 (stereo unspecified) | 7.04%
CCc1nnc(CN2CCCC(Cn3nc(C)nc3C)C2)o1 (stereo unspecified) | 6.81%
CC(C)NC(=O)NCC(Cc1ccc(F)cc1)C(N)=O (stereo unspecified) | 12.8%
CC(C)c1nnc2n1CC(CNCc1cccnc1)CC2 (stereo unspecified) | 6.59%
CCC(C)(C)NC(=O)CN(Cc1cccc(O)c1)C1CCC(O)CC1 (stereo unspecified) | -2.22%
N#Cc1cc(Br)ccc1NC1CCN(CC(N)=O)CC1 | 5.23%
Cc1cnn(CC2CCCN2C(=O)c2sccc2C#N)c1 (stereo unspecified) | 12.3%
O=S(=O)(C/C=C/c1ccccc1)Cc1nc(C2CC2)no1 | -12.4%
COc1ccc(OCCN(C)c2cc(C)nc(N)n2)cc1 | 49.5%
Cc1nn(C)c2ncc(CN3CCCCCC3)cc12 | 0.106%
NC(=O)C(NC(=O)COC1CCCC1)c1ccccc1 (stereo unspecified) | 3.25%
Cc1csc(N2CCN(Cc3nnsc3Cl)CC2C)n1 (stereo unspecified) | -59.9%
CNC(=O)CN(C)C(=O)c1cc(Cl)c(I)cc1OC | 13.8%
Cc1ccc(N(C)C2CCCN(C(=O)Nc3ccc(F)cc3F)C2)cc1 (stereo unspecified) | -8.19%
O=S(=O)(Cc1ccccc1F)NC(CO)c1ccco1 (stereo unspecified) | 6.6%
CN(C)C(=O)c1ccc(CNc2c(Cl)cccc2C#N)cc1 | -50.6%
Cc1ccc(=O)n(CC(=O)N2CCCC(c3nc(C)c(C)s3)C2)n1 (stereo unspecified) | -3.06%
CCc1ccc(C(=O)N2CCCC(n3cncn3)C2)o1 (stereo unspecified) | -9.78%
CC(=O)N1CCO[C@@H]2CN(S(=O)(=O)c3ccc(F)cc3)CC[C@@H]2C1 | 13.7%
CS(=O)(=O)N[C@@H]1CCN(Cc2cccnc2)[C@H]1Cc1cccnc1 | -70.2%
CCN1Cc2c(C(=O)NC)ncn2-c2ccccc2S1(=O)=O | -73%
O=S(=O)(c1ccccc1)N1CC[C@]2(C[C@@H](OCC3CC3)CO2)C1 | -81.3%

SMILES | cytotoxicity at 10 µM
O=C(c1cnccn1)N1CCc2onc(CN3CCOCC3)c2C1 | 9.47%
Cn1c2c(ccc1=O)CC(NS(C)(=O)=O)CC2 (stereo unspecified) | 3.99%
O=C1NCCN(CC2CC2)C12CCN(Cc1ccco1)CC2 | 2.55%
CN(Cc1nncn1C)C(=O)c1cc(COc2ccccc2)[nH]n1 | 9.23%
Cc1nc2ccccn2c1CN1C[C@@H](CN(C)C)[C@@H](CO)C1 | 0.743%
CN1CCNC(=O)C1CC(=O)NCCc1cnn(-c2ccccc2)c1 (stereo unspecified) | 2.53%
CCNC(=O)CN1CCCC(c2ccc(C(=O)O)cc2)C1 (stereo unspecified) | 8.57%
O=C(Cc1ccsc1)N1CCC(c2ccncc2)CC1 | 8.89%
CCCn1cnnc1CNC(=O)CC1C(=O)NCCN1C(C)C (stereo unspecified) | 0.445%
CCc1nc(Cn2ccnc2-c2nccn2C)no1 | -42%
Cc1cc(-c2cc(S(=O)(=O)N3C[C@H](C4CC4)[C@@H](N)C3)c(C)s2)on1 | 3.37%
CCOCc1nc2c(c(N(C)Cc3snnc3C)n1)CCNCC2 | 10.7%
Cc1csc2ncn(C(C)Cc3cccnc3)c(=O)c12 (stereo unspecified) | 6.9%
CCN(Cc1noc(CC(C)C)n1)Cc1cccc(F)c1O | -44%
COc1ccc(OC)c(-n2c(COC(C)C)n[nH]c2=O)c1 | 7.78%
O=C(c1cccnc1N1CCOC(c2ccc(F)cc2)C1)N1CCCC1 (stereo unspecified) | 8.04%
CNC(=O)C(C)(C)NC(=O)c1cc(COc2cccc(C(C)=O)c2)[nH]n1 | 3.69%
CC(C)N1CCOC(Cc2nn3c(Cc4ccccc4)nnc3s2)C1 (stereo unspecified) | -6.53%
COc1ccc(N2CCC(N(C)C(C)C(=O)N(C)C)CC2)cc1 (stereo unspecified) | 11%
Cn1cccc1-c1cc(C(=O)N2CC(c3cccnc3)C2)[nH]n1 | -13.7%
Cc1noc(C)c1S(=O)(=O)NC(=O)COc1ccc2c(c1)CCC2 | -3.07%
Cc1ccc(C(=O)N2CCC(Oc3cccc(C)c3C)CC2)c(=O)[nH]1 | -6.48%
CCc1nc(C2CCCN(C(=O)c3c(C)noc3C)C2)no1 (stereo unspecified) | -12.8%

SMILES | cytotoxicity at 10 µM
CCc1nnc2n1CCN(CC(=O)Nc1cc(C(C)(C)C)nn1C)C2 | -5.77%
OC(COCc1ccc(Cl)cc1)CN1CCC(c2ccn[nH]2)CC1 (stereo unspecified) | -7.21%
CC(NC(=O)c1cccs1)C(=O)NCc1ccccc1CN1CCCC1 (stereo unspecified) | -14.2%
COc1ccccc1CCN(C)C(=O)NC(C)c1nncn1C (stereo unspecified) | -1.88%
O=C(c1csc(Br)c1)N1CCCC(n2ccnc2)C1 (stereo unspecified) | 3.51%
CCc1ncc(CN(CCc2ccccc2)Cc2cccs2)cn1 | 2.44%
Cc1ccc([C@]2(O)CC[C@H]3CN(Cc4cc(C)c(O)c(C)c4)C[C@H]32)nc1 | -6.72%
c1csc(CN2CCn3c(Cn4cncn4)cnc3C2)n1 | -5.97%
Cc1nnc([C@@H]2C[C@H]3CN(C4CCC4)C[C@H]3O2)[nH]1 | 8.89%
O=C(c1cscn1)N1CCC2(CN(Cc3ccsc3)C2)C1 | 4.06%
Cn1cccc1C(=O)N1CCC2(CCCN2Cc2ccccc2)CC1 | 0.929%
CN1CC(=O)N(c2ccsc2)CC12CCN(C(=O)c1ccccc1)C2 (stereo unspecified) | -0.516%
COc1ncccc1CN1CCC2(CCCN2S(C)(=O)=O)CC1 | 8.86%
O=C1[C@H]2CN(Cc3ccoc3)C[C@H]2CN1Cc1ccncc1 | -14.1%
Cc1noc(C)c1CN1CCn2cc(CNC(=O)C3CCC3)nc2C1 | 5.28%
CN(C)C(=O)CC1CC2(CCN(Cc3cccs3)CC2)c2ccccc21 (stereo unspecified) | -3.87%
c1nc(CNC2CCOCC2)c2n1CCCN(CC1CC1)C2 | -69.1%
Cc1nc(COCC2CN(C(=O)N(C)C)Cc3nccn3C2)cs1 (stereo unspecified) | 4.48%
COCC1CN(Cc2ccccn2)Cc2cn(C)nc21 (stereo unspecified) | -78.6%
